Results taken from paper PMC2907921 (Cancer cell, 2010).

Columns and labels:
[1] = system: COX; settings: ref Haanen, 2001; cited from earlier work
[2] = system: prostaglandin E2 (PGE2) production, A549 cells; test: Prostaglandin E2 production; type: cell-based
Method in brief: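 A549 cells were stimulated with TNFα 10 ng/ml for 24 hr, then exposed to test compound for 30 min. PGE2 was measured by enzyme immunoassay kit and expressed as the ratio of PGE2 with compound to PGE2 with vehicle.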

[3] = system: AKT activation; test: AKT activation by immunoblotting; type: cell-based; settings: 50 μM
Method in brief: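 Immunoblot for Ser473-phospho-AKT. Cells were serum-starved overnight and exposed to 100 μM test compound for 1 hr. In TNFα arms, cells were pretreated with compound (100 μM in A549, 50 μM in PC3) for 1 hr and then given TNFα 10 ng/ml for 30 min. Some cells were transfected with RXRα, RARγ or control siRNA for 48 hr beforehand. Compound was dissolved in DMSO.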

[4] = system: HeLa/RXRα/1–134 and RXRα/Δ80 cells; test: Colony formation; type: cell-based; settings: 25 μM
Method in brief: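 Clonogenic survival of HeLa stably expressing RXRα/1–134, and of SW480 or HCT116 stably expressing GFP-RXRα/Δ80. Cells were grown in 6-well plates for 5 days, then exposed to 25 μM test compound in 0.5% serum medium for 3 days. Colonies were fixed with 4% paraformaldehyde and stained with 0.1% crystal violet.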

[5] = target: T1, RXRα LBD (Homo sapiens, UniProt P19793); test: Competition ligand-binding assay with [3H]9-cis-RA; settings: Sulindac analogs
T1 sequence (P19793 227-458 limits assumed): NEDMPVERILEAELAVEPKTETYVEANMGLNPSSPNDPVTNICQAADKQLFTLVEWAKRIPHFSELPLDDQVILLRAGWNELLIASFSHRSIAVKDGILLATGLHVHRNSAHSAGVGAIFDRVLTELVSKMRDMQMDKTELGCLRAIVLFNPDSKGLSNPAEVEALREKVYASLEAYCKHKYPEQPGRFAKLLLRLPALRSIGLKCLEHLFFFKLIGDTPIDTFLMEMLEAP
Method in brief: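 Competitive binding: RXR ligand-binding domain incubated with [3H]-9-cis-RA, with or without unlabeled 9-cis-RA or test compound. Bound radioligand was quantified by liquid scintillation counting.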

[6] = target: T2, tRXRα/p85α interaction (Homo sapiens, UniProt P19793); test: tRXRα/p85α interaction by co-immunoprecipitation; type: cell-based; settings: A549 cells, 50 μM, absence or presence of TNFα
T2 sequence (P19793 81-462 limits assumed): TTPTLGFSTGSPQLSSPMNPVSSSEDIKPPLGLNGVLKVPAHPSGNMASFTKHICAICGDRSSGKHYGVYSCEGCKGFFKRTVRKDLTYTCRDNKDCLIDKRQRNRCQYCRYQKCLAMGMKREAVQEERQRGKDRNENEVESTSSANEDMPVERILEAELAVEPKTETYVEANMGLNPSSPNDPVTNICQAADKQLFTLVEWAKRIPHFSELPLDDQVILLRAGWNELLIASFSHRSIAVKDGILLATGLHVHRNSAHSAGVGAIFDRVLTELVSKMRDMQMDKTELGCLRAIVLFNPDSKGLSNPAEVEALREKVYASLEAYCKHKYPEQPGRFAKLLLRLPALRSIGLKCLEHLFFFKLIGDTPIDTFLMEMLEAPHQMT
Method in brief: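 Two co-immunoprecipitation set-ups in A549 cells. (a) Endogenous protein: cells received TNFα 10 ng/ml and/or 100 μM test compound for 30 min, then were immunoprecipitated with the C-terminal ΔN197 RXRα antibody and blotted for p85α. (b) Transfected Flag-p85α and Myc-RXRα/Δ80: cells were pretreated with 50 μM compound for 1 hr, then given TNFα for 30 min, and immunoprecipitated with anti-Flag.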

[7] = system: RXRα/Δ80 tumor; test: RXRα/Δ80 tumor growth in nude mice; type: in vivo, Nude mice (BALB/c); settings: 60 mg/kg intraperitoneally, two weeks
[8] = system: COX-1 and COX-2; test: COX Fluorescent Activity Assay; type: biochemical
[9] = system: cancer cell lines (HepG2, ZR-75-1); test: PARP cleavage and caspase-8 activation by immunoblotting; type: cell-based
Method in brief: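 Immunoblot for PARP cleavage and cleaved caspase-8 (p43/p41). ZR-75-1 cells were exposed to TNFα and/or test compound (50 or 75 μM) for 6 hr. HepG2 cells in 1% FBS medium received TNFα 10 ng/ml and/or 75 μM compound for 4 hr. Some cells were pretreated with 1 μM SR11237 for 1 hr.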

| SMILES | COX-inhibiting activity [1] | Inhibition of constitutive and TNFα or IL-1β-induced PGE2 production [2] | Inhibition of RA- and TNFα-induced AKT activation, compared with Sulindac [3] | Colony formation [4] | RXRα-binding activity [5] | Interaction of RXRα/Δ80 with p85α, compared with Sulindac [6] | Inhibition of RXRα/Δ80 tumor growth, compared with Sulindac [7] | Inhibition of COX activities [8] | PARP cleavage with TNFα, compared with Sulindac ([9]; ZR-75-1 cells, K-80003 50 μM, Sulindac 75 μM, 6 hr) | PARP cleavage and caspase-8 activation, with TNFα ([9]; various cancer cell lines) |
| --- | --- | --- | --- | --- | --- | --- | --- | --- | --- | --- |
| CC1=C(CC(=O)O)c2cc(F)ccc2/C1=C/c1ccc([S+](C)[O-])cc1 (centres unmarked) [sulindac sulfoxide] | no COX-inhibiting activity | – | – | – | – | – | – | – | – | – |
| CC1=C(CC(=O)O)c2cc(F)ccc2/C1=C\c1ccc(S(C)(=O)=O)cc1 [sulindac sulfone] | no COX-inhibiting activity | – | – | – | – | – | – | – | – | – |
| CC1=C(CC(=O)O)c2cc(F)ccc2/C1=C\c1ccc(C(C)C)cc1 [K-80003] | – | failed to inhibit | much more effective than Sulindac | almost completely suppressed | most potent | more potently inhibited | much more potent inhibitory effect than Sulindac | no detectable inhibition | more effective than Sulindac | synergistically induced PARP cleavage and caspase-8 activation |
